Results reported in ChEMBL document CHEMBL3751733, “Synergistic Antifungal Meroterpenes and Dioxolanone Derivatives from the Endophytic Fungus Guignardia sp” (J Nat Prod, 2015).
Values after ≈ are worked out from the molar mass of the structure shown. Active and inactive are the calls of the source. The rule behind the calls is not given here.

Legend:
[1] = test system: Staphylococcus aureus; experiment: Antibacterial activity against Staphylococcus aureus ATCC 25923 by broth microdilution method; assay type: functional
How it was run: (§1)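 Broth microdilution in 96-well plates; MIC read by comparing OD with the growth control; amoxicillin and streptomycin as positive controls.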

[2] = test system: Bacillus subtilis; experiment: Antibacterial activity against Bacillus subtilis ATCC 6633 by broth microdilution method; assay type: functional; how it was run: as §1
[3] = test system: Escherichia coli; experiment: Antibacterial activity against Escherichia coli ATCC 25922 by broth microdilution method; assay type: functional; how it was run: as §1
[4] = test system: Candida albicans; experiment: Antibiofilm activity against Candida albicans ATCC 24433 after 24 hrs by XTT-based colorimetric assay; assay type: functional; settings: ATCC 24433, 24 h
How it was run: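 XTT assay: YPD overnight culture, PBS-washed, 1.0 × 10^6 cfu/mL in RPMI-1640/MOPS; biofilms formed at 37 °C for 24 h, washed, then treated 24 h at 37 °C; 0.5 mg/mL XTT for 2 h, read at 490 nm. MIC = lowest concentration giving ≥80% reduction in XTT signal.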

[5] = test system: Pseudomonas aeruginosa; experiment: Antibacterial activity against Pseudomonas aeruginosa ATCC 9027 by broth microdilution method; assay type: functional; how it was run: as §1
[6] = test system: U2OS; experiment: Cytotoxicity against human U2OS cells by MTT assay; assay type: cell-based
How it was run: (§2)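 MTT assay with cisplatin as positive control.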

[7] = test system: MCF7; experiment: Cytotoxicity against human MCF7 cells by MTT assay; assay type: cell-based; how it was run: as §2
[8] = test system: HepG2; experiment: Cytotoxicity against human HepG2 cells by MTT assay; assay type: cell-based; how it was run: as §2
[9] = test system: Candida albicans; experiment: Antifungal activity against Candida albicans ATCC 24433 assessed as growth inhibition after 24 hrs by broth microdilution assay; assay type: functional; settings: ATCC 24433, 24 h
How it was run: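 Broth microdilution: 24-h colonies suspended in 0.85% saline, diluted in RPMI-1640 with MOPS to 1.0 × 10^4 cfu/mL final, mixed 1:1 with sample; 35 °C, 24 h; OD 595 nm. MIC = lowest concentration giving 80% growth reduction. Fluconazole positive control; SD from three independent experiments.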

[10] = test system: Candida albicans; experiment: Antifungal activity against Candida albicans ATCC 24433 assessed as synergistic growth inhibition after 24 hrs in presence of fluconazole by broth microdilution assay; assay type: functional; settings: ATCC 24433, 24 h
How it was run: (§3)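 Checkerboard in RPMI-1640/MOPS, inoculum 1.0 × 10^4 cfu/mL, 35 °C, 24 h, OD 595 nm. Compound 25 to 0.8 μg/mL against fluconazole 4.0 to 0.0078 μg/mL. MIC = concentrations giving ≥80% growth reduction. FICI ≤ 0.5 counts as synergy; values compared at fluconazole 0.031 μg/mL.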

[11] = test system: Candida albicans; experiment: Antifungal activity against Candida albicans ATCC 24433 assessed as fractional inhibition concentration index in presence of fluconazole by checkerboard assay; assay type: functional; how it was run: as §3
[12] = test system: Candida albicans; experiment: Antibiofilm activity against Candida albicans ATCC 24433 after 24 hrs in presence of fluconazole by XTT-based colorimetric assay; assay type: functional; settings: ATCC 24433, 24 h
How it was run: (§4)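 Preformed biofilms (1.0 × 10^6 cfu/mL in RPMI-1640/MOPS, 37 °C, 24 h) treated 24 h at 37 °C in a checkerboard: compounds 160 to 5 μg/mL, fluconazole 500 to 8 μg/mL. Read by 0.5 mg/mL XTT for 2 h at 490 nm, ≥80% reduction as endpoint; FICI calculated.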

[13] = test system: Candida albicans; experiment: Synergistic antibiofilm activity against Candida albicans ATCC 24433 assessed as fractional inhibition concentration ratio after 24 hrs in presence of fluconazole by checkerboard assay; assay type: functional; how it was run: as §4
[14] = test system: Candida albicans; experiment: Synergistic antibiofilm activity against Candida albicans ATCC 24433 assessed as fractional inhibition concentration index after 24 hrs in presence of fluconazole checkerboard assay; assay type: functional; how it was run: as §4
[15] = test system: Candida albicans; experiment: Antifungal activity against Candida albicans ATCC 24433 assessed as fractional inhibition concentration ratio in presence of fluconazole by checkerboard assay; assay type: functional; how it was run: as §3
[16] = test system: Candida albicans; experiment: Potentiation of antifungal activity of fluconazole against Candida albicans ATCC 24433 by checkerboard assay; assay type: functional; how it was run: as §3
[17] = test system: Candida albicans; experiment: Synergistic antibiofilm activity against Candida albicans ATCC 24433 assessed as reduction in biofilm formation at 40 to 80 ug/ml in presence of 63 ug/ml fluconazole by scanning electron microscopic analysis; assay type: functional, organism-based
How it was run: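 Biofilms grown 24 h at 37 °C on poly-L-lysine-treated glass coverslips from 1.0 × 10^6 cfu/mL, washed, then exposed 24 h to compound plus fluconazole; fixed in 2.5% glutaraldehyde (0.2 M PBS, pH 7.2) and 1% osmium, ethanol-dehydrated, critical-point dried, gold-coated; SEM at 10 kV.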

MIC [1]	MIC [2]	MIC [3]	MIC80 [4]	MIC [5]	MIC80 [9]	MIC80 [10]	MIC80 [12]	Compound	Activity [6]	Activity [7]	Activity [8]	fractional inhibitory concentration index (FICI) [11]	Ratio [13]	fractional inhibitory concentration index (FICI) [14]	Ratio [15]	fold change (FC) [16]	MIC [10]	Activity [17]
0.8 µg/mL (≈ 2.19 µM)	1 µg/mL (≈ 2.74 µM)	–	–	–	–	–	–	CC1(C)S[C@@H]2[C@H](NC(=O)[C@H](N)c3ccc(O)cc3)C(=O)N2[C@H]1C(=O)O [AMOXICILLIN]	–	–	–	–	–	–	–	–	–	–
> 100 µg/mL	> 100 µg/mL	> 100 µg/mL	> 200 µg/mL	25.5 µg/mL (≈ 87.8 µM)	–	–	–	C=C(C)[C@@H]1CC[C@@]2(C)OC3=C(C[C@@H]12)C(=O)[C@]1(O)CO[C@H]3C1	Non-toxic	Non-toxic	Non-toxic	–	–	–	–	–	–	–
> 100 µg/mL	67.7 µg/mL (≈ 220 µM)	35.9 µg/mL (≈ 116 µM)	> 200 µg/mL	52.1 µg/mL (≈ 169 µM)	15.5 µg/mL (≈ 50.3 µM)	6.3 µg/mL	80 µg/mL	CC(C)(O)[C@@H]1CC[C@@]2(C)OC3=C(C[C@@H]12)C(=O)[C@]1(O)CO[C@H]3C1	Non-toxic	Non-toxic	Non-toxic	0.32	<0.4	<0.46	–	–	–	–
–	–	–	> 200 µg/mL	–	–	–	–	C=C(C)[C@@H]1CC[C@@]2(C)OC3=C(C[C@@H]12)C(=O)[C@@H]1C[C@@]3(O)CO1	Non-toxic	Non-toxic	Non-toxic	–	–	–	–	–	–	–
–	–	–	> 200 µg/mL	–	> 100 µg/mL	25 µg/mL	80 µg/mL	C[C@](O)(CO)[C@@H]1CC[C@@]2(C)OC3=C(C[C@@H]12)C(=O)[C@]1(O)CO[C@H]3C1	Non-toxic	Non-toxic	Non-toxic	<0.38	<0.4	<0.46	<0.25	–	–	–
–	–	2.4 µg/mL (≈ 4.13 µM)	–	1.7 µg/mL (≈ 2.92 µM)	–	–	–	CN[C@@H]1[C@H](O[C@H]2[C@H](O[C@H]3[C@H](O)[C@@H](O)[C@H](N=C(N)N)[C@@H](O)[C@@H]3N=C(N)N)O[C@@H](C)[C@]2(O)C=O)O[C@@H](CO)[C@H](O)[C@H]1O [STREPTOMYCIN]	–	–	–	–	–	–	–	–	–	–
37.7 µg/mL (≈ 113 µM)	59.5 µg/mL (≈ 178 µM)	> 100 µg/mL	145 µg/mL (≈ 434 µM)	45.5 µg/mL (≈ 136 µM)	24.3 µg/mL (≈ 72.7 µM)	6.3 µg/mL	40 µg/mL	Oc1cccc2c1[C@H](O)[C@@H]1O[C@@H]1C21Oc2cccc3cccc(c23)O1	Non-toxic	Non-toxic	Non-toxic	0.38	0.28	<0.34	0.26	–	–	–
–	–	–	> 200 µg/mL	–	–	–	–	C=C(C)[C@@H]1CC[C@@]2(C)OC3=C(C[C@@H]12)C(=O)[C@@H](OC)C[C@@H]3O	Non-toxic	Non-toxic	Non-toxic	–	–	–	–	–	–	–
> 100 µg/mL	37.3 µg/mL (≈ 128 µM)	> 100 µg/mL	> 200 µg/mL	> 100 µg/mL	–	–	–	C=C(C)[C@@H]1CC[C@@]2(C)OC3=C(C[C@@H]12)C(=O)[C@H](OC)C[C@@H]3O	Non-toxic	Non-toxic	Non-toxic	–	–	–	–	–	–	–
–	–	–	> 200 µg/mL	–	–	–	–	COC(=O)[C@]1(C(C)C)OC(=O)/C(=C\c2ccc(O)cc2)O1	Non-toxic	Non-toxic	Non-toxic	–	–	–	–	–	–	–
> 100 µg/mL	89.3 µg/mL (≈ 290 µM)	> 100 µg/mL	> 200 µg/mL	> 100 µg/mL	–	–	–	C=C(C)[C@@H]1CC[C@@]2(C)OC3=C(C[C@@H]12)C(=O)[C@](O)(CO)C[C@@H]3O	Non-toxic	Non-toxic	Non-toxic	–	–	–	–	–	–	–
73.6 µg/mL (≈ 240 µM)	73.5 µg/mL (≈ 240 µM)	88.3 µg/mL (≈ 288 µM)	> 200 µg/mL	53.2 µg/mL (≈ 174 µM)	> 100 µg/mL	25 µg/mL	40 µg/mL	C=C(C)[C@@H]1[C@H](O)C[C@@]2(C)OC3=C(C[C@@H]12)C(=O)[C@]1(O)CO[C@H]3C1	Non-toxic	Non-toxic	Non-toxic	<0.38	<0.25	<0.31	<0.25	>16	–	–
–	–	–	> 200 µg/mL	–	87.5 µg/mL (≈ 334 µM)	6.3 µg/mL	20 µg/mL	CC(C)[C@@]1(C(=O)O)OC(=O)/C(=C/c2ccccc2)O1	Non-toxic	Non-toxic	Non-toxic	0.19	<0.1	<0.16	0.07	–	–	–
–	–	–	> 200 µg/mL	–	–	–	–	C=C(CO)[C@@H]1CC[C@@]2(C)OC3=C(C[C@@H]12)C(=O)[C@]1(O)CO[C@H]3C1	Non-toxic	Non-toxic	Non-toxic	–	–	–	–	–	–	–
–	–	–	> 200 µg/mL	–	–	–	–	C=C(C)[C@@H]1CC[C@@]2(C)OC3=C(C[C@@H]12)C(=O)[C@H](O)C[C@@H]3O	Non-toxic	Non-toxic	Non-toxic	–	–	–	–	–	–	–
–	–	–	> 200 µg/mL	–	–	–	80 µg/mL	C=C(C)[C@@H]1C[C@H](O)[C@@]2(C)OC3=C(C[C@@H]12)C(=O)[C@]1(O)CO[C@H]3C1	Non-toxic	Non-toxic	Non-toxic	–	<0.4	<0.46	–	–	–	–
79.2 µg/mL (≈ 244 µM)	> 100 µg/mL	78 µg/mL (≈ 240 µM)	> 200 µg/mL	> 100 µg/mL	57.3 µg/mL (≈ 177 µM)	6.3 µg/mL	40 µg/mL	C[C@@]12CC[C@@H]([C@](C)(O)CO)[C@@H]1CC1=C(O2)[C@@H]2C[C@@](O)(CO2)C1=O	Non-toxic	Non-toxic	Non-toxic	0.23	<0.25	<0.31	0.11	>16	–	Active
–	–	–	> 200 µg/mL	–	–	–	–	C=C(COC(C)=O)[C@@H]1CC[C@@]2(C)OC3=C(C[C@@H]12)C(=O)[C@]1(O)CO[C@H]3C1	Non-toxic	Non-toxic	Non-toxic	–	–	–	–	–	–	–
–	–	–	> 200 µg/mL	–	–	–	80 µg/mL	C=C(C)[C@@H]1C[C@H](O)[C@@]2(C)OC3=C(C[C@@H]12)C(=O)[C@](O)(CO)C[C@@H]3O	Non-toxic	Non-toxic	Non-toxic	–	<0.4	<0.46	–	–	–	–

Compound	MIC [1]	MIC [2]	MIC [3]	MIC80 [4]	MIC [5]	MIC80 [9]	MIC80 [10]	MIC80 [12]	Activity [6]	Activity [7]	Activity [8]	fractional inhibitory concentration index (FICI) [11]	Ratio [13]	fractional inhibitory concentration index (FICI) [14]	Ratio [15]	fold change (FC) [16]	MIC [10]	Activity [17]
CC(C)[C@H]1OC(=O)[C@H](Cc2ccccc2)N(C)C(=O)[C@@H](C(C)C)OC(=O)[C@H](Cc2ccccc2)N(C)C(=O)[C@@H](C(C)C)OC(=O)[C@H](Cc2ccccc2)N(C)C1=O	–	–	–	> 200 µg/mL	–	> 100 µg/mL	–	40 µg/mL	–	–	–	<0.13	<0.25	<0.31	<0.013	>16	1.3 µg/mL	–
